Data reported in ChEMBL document CHEMBL1156940, “Modified cap group suberoylanilide hydroxamic acid histone deacetylase inhibitor derivatives reveal improved selective antileukemic activity” (J Med Chem, 2010).
Activity calls are given as the source filed them. The rule behind the calls is not given here.

Key:
[1] = test system: K562; test: Antiproliferative activity against human K562 cells after 48 hrs by cell titer-glo assay; format: functional, cell-based; settings: K562, 48 h
Summary of the method: (§1)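 Cells kept in RPMI-1640 with 10% FBS at 37 °C, 5% CO2. 10^4 suspension cells were plated immediately before dosing. Compounds were added at 0.1–100 µM, final 1% DMSO, with DMSO vehicle control, and incubated 48 h. CellTiter-Glo luminescence was read. EC50 is the dose reducing luminescence to 50% of untreated cultures.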

[2] = test system: Mus musculus; test: Toxicity in FVB mouse assessed as effect on number of RBC at 50 mg/kg, po administered 5 times per week for 2 weeks (reference value: 7.7 +/- 0.1 10^6/mm^3); format: organism-based; parameters: dose 50 mg/kg, route oral; settings: in vivo, 336 h
Summary of the method: (§2)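 8-week-old FVB mice were housed specific-pathogen-free and randomly assigned, n = 3 per group. They received 50 mg/kg compound or vehicle alone by oral gavage, five times weekly for 2 weeks. Body weight and survival were monitored. Differential blood counts came from nonlethal retro-orbital bleeds before study (J-5), during study (J5) and at end point (J12). Values are means ± spread for n = 3.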

[3] = test system: Mus musculus; test: Toxicity in FVB mouse assessed as effect on mean cell volume of red cells at 50 mg/kg, po administered 5 times per week for 2 weeks measured during test (reference value: 43.7 +/- 0.4 microm^3); format: organism-based; parameters: dose 50 mg/kg, route oral; settings: in vivo, 336 h; summary of the method: as §2
[4] = test system: Mus musculus; test: Toxicity in FVB mouse assessed as effect on number of RBC at 50 mg/kg, po administered 5 times per week for 2 weeks measured during test (reference value: 8.1 +/- 0.2 10^6/mm^3); format: organism-based; parameters: dose 50 mg/kg, route oral; settings: in vivo, 336 h; summary of the method: as §2
[5] = test system: Mus musculus; test: Toxicity in FVB mouse assessed as effect on mean platelet volume at 50 mg/kg, po administered 5 times per week for 2 weeks (reference value: 8.8 +/- 0.1 microm^3); format: organism-based; parameters: dose 50 mg/kg, route oral; settings: in vivo, 336 h; summary of the method: as §2
[6] = test system: Mus musculus; test: Toxicity in FVB mouse assessed as effect on hematocrit at 50 mg/kg, po administered 5 times per week for 2 weeks; format: organism-based; parameters: dose 50 mg/kg, route oral; settings: in vivo, 336 h; summary of the method: as §2
[7] = test system: Mus musculus; test: Toxicity in FVB mouse assessed as effect on number of WBC at 50 mg/kg, po administered 5 times per week for 2 weeks measured during test (reference value: 9.1 +/- 0.2 10^3/mm^3); format: organism-based; parameters: dose 50 mg/kg, route oral; settings: in vivo, 336 h; summary of the method: as §2
[8] = test system: U-937; test: Antiproliferative activity against human U937 cells after 48 hrs by cell titer-glo assay; format: functional, cell-based; settings: U-937, 48 h; summary of the method: as §1
[9] = test system: Mus musculus; test: Toxicity in FVB mouse assessed as effect on body weight at 50 mg/kg, po administered 5 times per week for 2 weeks; format: organism-based; parameters: dose 50 mg/kg, route oral; settings: in vivo, 336 h; summary of the method: as §2
[10] = test system: Mus musculus; test: Toxicity in FVB mouse assessed as mortality at 50 mg/kg, po administered 5 times per week for 2 weeks; format: organism-based; parameters: dose 50 mg/kg, route oral; settings: in vivo, 336 h
Summary of the method: (§3)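 8-week-old Fvb mice, SPF-housed in ventilated cages with acidified water, randomly assigned (n = 3 per group) to compound or solvent-only vehicle. Dosing was by oral gavage five times weekly for 2 weeks. Survival was monitored with body weight and blood counts during dosing, and deaths were also recorded during the month after treatment stopped.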

[11] = test system: Mus musculus; test: Toxicity in FVB mouse assessed as effect on mean platelet volume at 50 mg/kg, po administered 5 times per week for 2 weeks measured during test (reference value: 8.4 +/- 0.5 microm^3); format: organism-based; parameters: dose 50 mg/kg, route oral; settings: in vivo, 336 h; summary of the method: as §2
[12] = test system: Mus musculus; test: Toxicity in FVB mouse assessed as effect on number of WBC at 50 mg/kg, po administered 5 times per week for 2 weeks (reference value: 9.1 +/- 0.2 10^3/mm^3); format: organism-based; parameters: dose 50 mg/kg, route oral; settings: in vivo, 336 h; summary of the method: as §2
[13] = test system: Mus musculus; test: Toxicity in FVB mouse assessed as mortality at 50 mg/kg, po administered 5 times per week for 2 weeks measured up to 1 month; format: organism-based; parameters: dose 50 mg/kg, route oral; settings: in vivo, 336 h; summary of the method: as §3
[14] = test system: Mus musculus; test: Toxicity in FVB mouse assessed as effect on mean cell volume of red cells at 50 mg/kg, po administered 5 times per week for 2 weeks (reference value: 43.9 +/- 0.5 microm^3); settings: in vivo, 336 h
[15] = test system: Mus musculus; test: Toxicity in FVB mouse assessed as effect on number of platelets at 50 mg/kg, po administered 5 times per week for 2 weeks measured during test (reference value: 454 +/- 93 10^3/mm^3); format: organism-based; parameters: dose 50 mg/kg, route oral; settings: in vivo, 336 h; summary of the method: as §2
[16] = test system: Mus musculus; test: Toxicity in FVB mouse assessed as effect on body weight at 50 mg/kg, po administered 5 times per week for 2 weeks measured during test; format: organism-based; parameters: dose 50 mg/kg, route oral; settings: in vivo, 336 h; summary of the method: as §2
[17] = test system: Mus musculus; test: Toxicity in FVB mouse assessed as effect on hematocrit at 50 mg/kg, po administered 5 times per week for 2 weeks measured during test; format: organism-based; parameters: dose 50 mg/kg, route oral; settings: in vivo, 336 h; summary of the method: as §2
[18] = test system: Mus musculus; test: Toxicity in FVB mouse assessed as effect on number of platelets at 50 mg/kg, po administered 5 times per week for 2 weeks (reference value: 514 +/- 42.8 10^3/mm^3); format: organism-based; parameters: dose 50 mg/kg, route oral; settings: in vivo, 336 h; summary of the method: as §2
[19] = test system: HT-29; test: Antiproliferative activity against human HT-29 cells after 48 hrs by cell titer-glo assay; format: functional, cell-based; settings: HT-29, 48 h
[20] = test system: SK-BR-3; test: Antiproliferative activity against human SK-BR-3 cells after 48 hrs by cell titer-glo assay; format: functional, cell-based; settings: SK-BR-3, 48 h
[21] = test system: HL-60; test: Antiproliferative activity against human HL60 cells after 48 hrs by cell titer-glo assay; format: functional, cell-based; settings: HL-60, 48 h
[22] = test system: Jurkat; test: Antiproliferative activity against human Jurkat JA16 cells after 48 hrs by cell titer-glo assay; format: functional, cell-based
[23] = biological target: T1, Protein deacetylase HDAC6 (Homo sapiens) (UniProt Q9UBN7); test: Inhibition of recombinant FLAG-tagged HDAC6 assessed as [3H]acetic acid release preincubated for 30 mins measured after 2 hrs by scintillation counting
T1 sequence (whole entry): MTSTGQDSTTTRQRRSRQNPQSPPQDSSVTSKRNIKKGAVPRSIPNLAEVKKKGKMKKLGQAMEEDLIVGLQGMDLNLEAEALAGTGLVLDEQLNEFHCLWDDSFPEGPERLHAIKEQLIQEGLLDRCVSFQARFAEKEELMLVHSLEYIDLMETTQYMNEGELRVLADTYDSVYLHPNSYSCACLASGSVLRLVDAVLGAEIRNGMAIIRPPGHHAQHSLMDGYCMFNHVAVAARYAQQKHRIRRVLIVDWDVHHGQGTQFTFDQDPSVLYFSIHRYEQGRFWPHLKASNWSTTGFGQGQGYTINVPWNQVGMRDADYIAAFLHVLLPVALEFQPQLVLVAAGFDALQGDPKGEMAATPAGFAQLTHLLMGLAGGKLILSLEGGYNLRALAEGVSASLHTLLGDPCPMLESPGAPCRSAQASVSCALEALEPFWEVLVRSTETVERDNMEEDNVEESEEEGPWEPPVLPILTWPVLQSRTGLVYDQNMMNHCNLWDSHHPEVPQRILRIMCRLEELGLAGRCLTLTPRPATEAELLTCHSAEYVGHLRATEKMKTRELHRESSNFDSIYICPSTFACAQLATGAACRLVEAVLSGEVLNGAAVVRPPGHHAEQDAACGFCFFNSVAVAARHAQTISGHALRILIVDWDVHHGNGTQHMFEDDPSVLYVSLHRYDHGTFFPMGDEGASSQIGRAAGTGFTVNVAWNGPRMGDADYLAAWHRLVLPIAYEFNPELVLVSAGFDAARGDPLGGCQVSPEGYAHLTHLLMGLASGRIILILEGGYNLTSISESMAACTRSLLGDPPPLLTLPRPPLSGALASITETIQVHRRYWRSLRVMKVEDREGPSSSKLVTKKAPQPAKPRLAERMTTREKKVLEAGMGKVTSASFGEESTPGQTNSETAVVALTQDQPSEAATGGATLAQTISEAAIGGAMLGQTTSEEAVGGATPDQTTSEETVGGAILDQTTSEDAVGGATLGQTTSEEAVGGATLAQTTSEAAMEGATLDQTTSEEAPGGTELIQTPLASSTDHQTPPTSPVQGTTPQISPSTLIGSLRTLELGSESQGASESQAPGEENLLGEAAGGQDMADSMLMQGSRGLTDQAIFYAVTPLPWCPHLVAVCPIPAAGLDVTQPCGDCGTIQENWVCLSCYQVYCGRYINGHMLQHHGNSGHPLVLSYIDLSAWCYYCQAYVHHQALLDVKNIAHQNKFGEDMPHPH
Summary of the method: (§4)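 FLAG-tagged HDAC1 or HDAC6 was immunopurified from stably expressing cell lines and washed in HDAC buffer (10 mM Tris-HCl pH 8.0, 10 mM NaCl, 10% glycerol). Enzyme was preincubated with inhibitor (1 µM) for 30 min at 4 °C, then given 20 000 cpm [3H]peracetylated H4 peptide for 2 h at 37 °C. The reaction was stopped with acetic acid/HCl, extracted into ethyl acetate, and released [3H]acetate counted by scintillation.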

[24] = biological target: Histone deacetylase 1 (Homo sapiens) (UniProt Q13547); test: Inhibition of recombinant FLAG-tagged HDAC1 assessed as [3H]acetic acid release preincubated for 30 mins measured after 2 hrs by scintillation counting; summary of the method: as §4
Chain of Histone deacetylase 1 (Homo sapiens) (Q13547 whole entry): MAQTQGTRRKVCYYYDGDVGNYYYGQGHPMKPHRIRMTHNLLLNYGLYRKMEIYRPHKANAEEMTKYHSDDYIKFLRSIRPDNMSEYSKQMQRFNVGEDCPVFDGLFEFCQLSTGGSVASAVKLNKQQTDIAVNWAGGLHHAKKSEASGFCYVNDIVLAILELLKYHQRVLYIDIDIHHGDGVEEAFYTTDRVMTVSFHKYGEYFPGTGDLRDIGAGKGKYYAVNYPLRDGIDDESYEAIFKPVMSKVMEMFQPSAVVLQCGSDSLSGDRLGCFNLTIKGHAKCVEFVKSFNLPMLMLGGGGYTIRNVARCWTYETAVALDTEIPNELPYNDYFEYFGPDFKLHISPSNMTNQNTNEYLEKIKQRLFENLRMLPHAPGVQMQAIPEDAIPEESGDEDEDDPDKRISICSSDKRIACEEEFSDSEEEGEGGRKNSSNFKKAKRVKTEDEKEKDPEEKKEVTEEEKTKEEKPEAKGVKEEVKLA

[25] = Therapeutic ratio, EC50 for human PBMC to EC50 for human 937 cells; settings: human PBMC versus human 937 cells

In the case of `O=C(CCCCCCC(=O)Nc1ccccc1)NO` [VORINOSTAT], the EC50 [1] is reported as 2.2 µM, the Activity [2] is reported as 7.6 10^6/mm3 and the Activity [3] is reported as 44.1 um3. For the same compound, the Activity [4] was 8.3 10^6/mm3, the Activity [5] was 8.4 um3 and the Activity [6] was 33.7%. The Activity [7] was 5.9 10^3/mm3, the EC50 [8] was 0.82 µM and the Activity [9] was 96.2%. The Activity [10] was “Non-toxic”, the Activity [11] was 7.7 um3 and the Activity [12] was 8.3 10^3/mm3. The Activity [13] was “Non-toxic”, the Activity [14] was 44.5 um3 and the Activity [15] was 617 10^3/mm3. The Activity [16] was 94.9%, the Activity [17] was 36.5% and the Activity [18] was 538 10^3/mm3.
Work on `O=C(CCCCCCC(=O)Nc1ccccc1Br)NO` yielded an EC50 [19] of 17 µM, an EC50 [8] of 6.8 µM and an EC50 [20] of 17.5 µM.
`O=C(CCCCCCC(=O)Nc1ccc(O)cc1)NO` showed an EC50 [19] of 15 µM, an EC50 [8] of 6.4 µM and an EC50 [20] of 11 µM.
`O=C(CCCCCCC(=O)NO)NO` [SUBEROHYDROXAMIC ACID] gave an EC50 [19] of 32 µM, an EC50 [8] of 23 µM and an EC50 [20] of 27 µM.
`O=C(O)CCCCCCC(=O)NO` gave an EC50 [1] of over 100 µM, an EC50 [19] of over 100 µM and an EC50 [21] of over 100 µM. It also gave an EC50 [8] of over 100 µM, an EC50 [20] of over 100 µM and an EC50 [22] of over 100 µM.
Work on `O=C(CCCCCCC(=O)Nc1ccc(Cl)cc1)NO` yielded an EC50 [1] of 3.3 µM, an EC50 [19] of 2.1 µM and an EC50 [21] of 1.87 µM. For the same compound, the EC50 [8] was 0.55 µM, the Activity [23] was “Active” and the Activity [24] was “Active”. For the same compound, the EC50 [20] was 2.3 µM and the EC50 [22] was 0.77 µM.
`O=C(CCCCCCC(=O)Nc1ccc2ccccc2c1)NO` showed an EC50 [1] of 3 µM, an EC50 [19] of 0.85 µM and an EC50 [21] of 1.16 µM. The EC50 [8] was 0.35 µM, the Activity [23] was “Active” and the Activity [24] was “Active”. It also gave an EC50 [20] of 1.8 µM and an EC50 [22] of 0.4 µM.
`O=C(CCCCCCC(=O)Nc1ccccc1-c1ccccc1)NO` gave an EC50 [19] of 27 µM, an EC50 [8] of 14 µM and an EC50 [20] of 73.5 µM.
With `O=C(CCCCCCC(=O)Nc1ccc(F)cc1)NO` the EC50 [19] was 4.2 µM, the EC50 [8] was 1.8 µM and the Activity [23] was “Active”. The Activity [24] was “Active” and the EC50 [20] was 3 µM.
For `O=C(CCCCCCC(=O)Nc1cc2ccc3cccc4ccc(c1)c2c34)NO`, the EC50 [1] was 0.8 µM, the EC50 [19] was 1.4 µM and the EC50 [21] was 0.35 µM. For the same compound, the EC50 [8] was 0.3 µM, the selectivity ratio [25] was 15 and the Activity [23] was “Active”. For the same compound, the Activity [24] was “Active”, the EC50 [20] was 1.2 µM and the EC50 [22] was 0.18 µM.
